Compounds with a hit are over-represented: about 2% of the library has one in this group of screens.
PP5 primary: inhibitors of human protein phosphatase 5 (PP5); hit rate 0.18% among 320,000; P53041; inhibition, % at 6.7 µM; purified PP5c, OMFP substrate fluorescence;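 active means inhibition above the campaign's mean inhibition across all tested compounds plus 3 SD, cut at about 9.5% in these data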
GSTO1 inh: counter-screen for RBBP9 inhibitors: inhibitors of human GSTO1; P78417; recombinant GSTO1, activity-based probe fluorescence polarization; inhibition, % at 5.96 µM; hit rate 1.1% among 300,000; AID 1974;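 active means inhibition above the campaign mean inhibition plus 3 SD, cut at about 35% in these data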
CTSL1 counter: blocks F. hepatica cathepsin L1 in PFM18AAP counter-screen; recombinant F. hepatica cathepsin L1, Z-Leu-Arg-MCA fluorescence; inhibition, % at 5.96 µM; AID 1906; hit rate 0.49% among 300,000;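 active means inhibition above the mean of all tested compounds plus 3 SD, set per screening campaign, cut at about 17% in these data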
UCH37 inh: blocks the human deubiquitinase UCH37; purified proteasome/UCH37, Ub-AMC cleavage fluorescence; inhibition, % (concentration not given with the values); hit rate 0.33% among 330,000;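 active means mean inhibition over replicate wells above about 20%, limit read from the data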
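assay system = human UCH37 enzyme supplied as purified proteasome complex | amount = proteasome at 0.15 nM in the dispensed enzyme solution | schedule = 30 min compound-proteasome preincubation then 25 min substrate reaction, room temperature | measured by = fluorescence, ex 355 nm, em 460 nm | benchmarks = no-proteasome wells (full inhibition) and compound-free wells (no inhibition)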
Apaf1 inhib: inhibitors of human Apaf-1 apoptosome; O14727; reconstituted apoptosome caspase-3 activity, DEVD-Rh110 fluorescence; inhibition, % at 20 µM; hit rate 0.71% among 330,000; active means inhibition of at least 40% at 20 µM
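Material: reconstituted apoptosome with Apaf-1, cytochrome c, caspase-9, procaspase-3, dATP / Buffer or medium: pH 7.5 Hepes buffer with CHAPS, BSA, DTT / Also added: cytochrome c with DEVD-Rh110 / Schedule: compound with Apaf-1, dATP, procaspase-3 30 min, then 50 min reaction, room temperature / Technique: rhodamine 110 fluorescence at Ex 480/Em 540 nm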
PAD4 inh: blocks human protein arginine deiminase 4; recombinant PAD4, RCA probe fluorescence polarization; inhibition, % at 6.36 µM; hit rate 0.41% among 330,000; AID 485272;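 active means percent inhibition above a cutoff equal to the mean of all tested compounds plus 3 SD, cut at about 15% in these data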
Target sequence (Q9UM07 whole entry, looked up): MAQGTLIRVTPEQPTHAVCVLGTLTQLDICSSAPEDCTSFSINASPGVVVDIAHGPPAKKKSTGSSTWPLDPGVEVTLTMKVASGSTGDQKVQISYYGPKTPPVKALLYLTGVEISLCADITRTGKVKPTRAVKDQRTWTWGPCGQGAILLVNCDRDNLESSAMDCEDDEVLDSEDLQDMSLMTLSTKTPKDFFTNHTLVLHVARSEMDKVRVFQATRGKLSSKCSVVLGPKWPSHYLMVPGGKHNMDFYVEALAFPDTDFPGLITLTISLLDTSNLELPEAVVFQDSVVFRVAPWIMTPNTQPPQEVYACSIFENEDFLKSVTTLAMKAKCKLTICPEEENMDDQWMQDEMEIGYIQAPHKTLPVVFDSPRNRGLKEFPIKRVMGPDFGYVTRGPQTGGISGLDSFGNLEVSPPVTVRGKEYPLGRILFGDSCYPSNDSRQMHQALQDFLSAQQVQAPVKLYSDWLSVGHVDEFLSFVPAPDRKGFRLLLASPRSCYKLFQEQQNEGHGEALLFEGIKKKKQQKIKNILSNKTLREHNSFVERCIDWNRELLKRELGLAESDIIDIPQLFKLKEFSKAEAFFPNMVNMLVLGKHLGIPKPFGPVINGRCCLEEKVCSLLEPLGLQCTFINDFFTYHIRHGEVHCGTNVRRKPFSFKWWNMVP
Each line names hits and unclear results; the compound was inactive in the other large screens.

C#CCOCCOCCOCCNc1nc(N2CCN(C(=O)C([C@@H](C)CC)n3cc(C(N)COC(=O)C(F)(F)F)nn3)CC2)nc(N2CCN(C(=O)[C@H](CCCCN)n3cc(C(N)[C@H](C)CC)nn3)CC2)n1 (some centres not stated)	CTSL1 counter 31
Cc1ccc(Nc2c(-c3ccccn3)nc3cc(C)ccn23)cc1	none
O=C1NNC(c2ccccc2)=N/C1=C\c1ccccc1	UCH37 inh 23.2
O=C(NN=Cc1ccc([N+](=O)[O-])o1)c1cn(-c2ccccc2)nc1-c1ccc(Cl)cc1	none (no result: PP5 primary, GSTO1 inh, CTSL1 counter, Apaf1 inhib, PAD4 inh)
C#CCOCCOCCOCCNc1nc(N2CCN(C(=O)[C@H]([C@@H](C)CC)n3cc([C@@H](N)CC(C)C)nn3)CC2)nc(N2CCN(C(=O)[C@H](CCCCN)n3cc([C@@H](N)CC(C)C)nn3)CC2)n1	none
COc1c(O)c(O)c2oc(-c3ccccc3)cc(=O)c2c1OC	none
Cc1ccccc1NC(=O)C1C2CCC(O2)C1C(=O)O (configuration not stated)	PP5 primary 63
CC(=NNC(=O)CSCc1ccccc1Cl)c1cccc(NC(=O)c2ccccc2)c1	none (no result: PP5 primary, GSTO1 inh, CTSL1 counter, Apaf1 inhib, PAD4 inh)
Cc1ccc(CNC(=O)c2ccccc2NC(=O)CSc2nnnn2C)cc1	GSTO1 inh 37.0
COc1cc(/C=N/NC(N)=S)ccc1OCC(=O)N1CCOCC1	CTSL1 counter 18.0 (no result: UCH37 inh)
Cn1nc(C(F)(F)F)c(-c2ccc(Br)cc2)c1NC(=O)c1ccco1	CTSL1 counter 29.0
COc1ccc(NC(=O)Cn2c(=O)sc3ccccc32)c(OC)c1	CTSL1 counter 20.6
CCOc1ccc(-n2c(C)cc(C=NNC(=O)CC(=O)NC3CCCCC3)c2C)cc1	none (no result: PP5 primary, GSTO1 inh, CTSL1 counter, Apaf1 inhib, PAD4 inh)
O=C(Nc1ccccc1)c1cccnc1NCCc1ccccc1	none
O=C(O)CCC1c2cc3c4cc2OC2Oc5cc6c(cc51)C(CCC(=O)O)c1cc5c7cc1OC(O6)c1cc6cc(c1)Oc1cc(cc(C(=O)O)c1)Oc1cc8cc(c1)C(Oc1cc(c(cc1C5CCC(=O)O)C3CCC(=O)O)OC(O4)c1cc(cc(c1)Oc1cc(cc(C(=O)O)c1)O8)Oc1cc(cc(C(=O)O)c1)Oc1cc(cc2c1)Oc1cc(cc(C(=O)O)c1)O6)O7 (configuration not stated)	PP5 primary 12.6, CTSL1 counter 21.6, Apaf1 inhib 98.7 (no result: UCH37 inh)
CN(C)c1ccc(N=Cc2nc(-c3ccccc3)oc2OC(=O)c2cccc(Cl)c2)cc1	none
CCN(c1ccccc1)S(=O)(=O)c1ccc2ccccc2c1	none
CCN(CC)C(=O)C1=C(C)NC(=S)NC1c1cccs1 (configuration not stated)	UCH37 inh 27
COc1ccc(OC)c(N2C(=O)[C@@H]3C(c4ccccc4Cl)=NO[C@@H]3C2=O)c1	GSTO1 inh 37
CCOc1ccc(-n2c(C)cc(C=NN(C)C)c2C)cc1	none (no result: PP5 primary, GSTO1 inh, CTSL1 counter, Apaf1 inhib, PAD4 inh)
CCCCN(C)CCNC(=O)C(NC(=O)C1CCC(C)CC1)C(C)C (configuration not stated)	CTSL1 counter 56
COc1cc(C=NNC(=O)c2ccoc2C)cc(OC)c1O	none (no result: PP5 primary, GSTO1 inh, CTSL1 counter, Apaf1 inhib, PAD4 inh)
CC(=O)Oc1ccc2c(C)cc(=O)oc2c1	none
O=C(O)c1cc(O)c2c(c1)[C@H]([C@H]1c3cc(C(=O)O)cc(O)c3C(=O)c3c(O[C@@H]4O[C@H](CO)[C@@H](O)[C@H](O)[C@H]4O)cccc31)c1cccc(OC3O[C@H](CO)[C@@H](O)[C@H](O)[C@H]3O)c1C2=O (some centres not stated)	GSTO1 inh 71.5, Apaf1 inhib 88.9
Cc1ccc(-n2sc3ccccc3c2=O)cc1S(=O)(=O)N1CCCCC1	PAD4 inh 25.5
C#CCOCCOCCOCCNc1nc(N2CCN(C(=O)[C@H](CCCN=C(N)N)n3cc(C(N)[C@@H](C)CC)nn3)CC2)nc(N2CCN(C(=O)[C@H](CCC(=O)O)n3cc([C@@H](N)CCCCN)nn3)CC2)n1 (some centres not stated)	UCH37 inh 33 (no result: PP5 primary, GSTO1 inh, CTSL1 counter)
Cc1c(C#N)c(NC(=O)CCl)n(Cc2cccs2)c1C	GSTO1 inh 86.7, CTSL1 counter 50.6
COc1ccc(OC)c(C(=O)COC(=O)CNC(=O)C2CCCCC2)c1	CTSL1 counter 33
CC(=O)Nc1cccc(C(=O)NN=Cc2ccc(F)cc2)c1	none (no result: PP5 primary, GSTO1 inh, CTSL1 counter, Apaf1 inhib, PAD4 inh)
C(=NN1CCOCC1)c1ccsc1	none (no result: PP5 primary, GSTO1 inh, CTSL1 counter, Apaf1 inhib, PAD4 inh)
COc1ccc(C=NNC(=O)c2cccc(COCC(F)(F)C(F)F)c2)cc1	none (no result: PP5 primary, GSTO1 inh, CTSL1 counter, Apaf1 inhib, PAD4 inh)
Cc1oc(-c2cccc(Cl)c2)nc1CS(=O)(=O)CC(=O)NCCN1CCCC1	CTSL1 counter 90.5
CCOC(=O)c1c(-c2ccccc2)csc1NC(=O)C1CCCO1 (configuration not stated)	none
COc1cc2c(cc1OC)C(c1ccc(-c3ccc(Cl)c(Cl)c3)o1)=NCC2	Apaf1 inhib 41.5
C=CCN1C(=O)/C(=C/c2ccc(O)c(OC)c2)SC1=Nc1nccs1	none (no result: PP5 primary, GSTO1 inh, CTSL1 counter, Apaf1 inhib, PAD4 inh)
C(=Nn1cnnc1)c1ccccc1OCCOc1ccccc1	none (no result: PP5 primary, GSTO1 inh, CTSL1 counter, Apaf1 inhib, PAD4 inh)
O=C1SCCC1NS(=O)(=O)c1ccc([N+](=O)[O-])cc1 (configuration not stated)	CTSL1 counter 21
Cc1ccnc(N/C=C(/NC(=O)c2ccccc2)C(=O)N/N=C\c2ccc(Cl)cc2)n1	CTSL1 counter 16.6 (no result: UCH37 inh)
CNC(=O)C1(C(F)(F)F)C/C(=C\CCO)CCCO1 (configuration not stated)	CTSL1 counter 18
COc1cc(C=NNC(=O)c2ccccc2F)ccc1Oc1ccc([N+](=O)[O-])cn1	none (no result: PP5 primary, GSTO1 inh, CTSL1 counter, Apaf1 inhib, PAD4 inh)
COC(=O)c1cc(O)cc(OC)c1Oc1cc(C)cc(O)c1C(=O)O	GSTO1 inh 36.2
Cc1ccccc1SCC(=O)NN=Cc1ccc(F)cc1	none (no result: PP5 primary, GSTO1 inh, CTSL1 counter, Apaf1 inhib, PAD4 inh)
O=C(Nc1ccccc1)NC1(C(=O)NCCCN2CCOCC2)CCCCC1	none
CC1=NN(C(N)=S)C(=O)C1N=Nc1ccccc1C(=O)O (configuration not stated)	none
COc1c(O)cccc1C=NNC(=O)Cn1ccnc1C	none (no result: PP5 primary, GSTO1 inh, CTSL1 counter, Apaf1 inhib, PAD4 inh)
O=C(OCn1ncc(Br)c(Br)c1=O)c1ccc(F)cc1	GSTO1 inh 36, PAD4 inh 26
CC(C)CCNc1nc(-c2ccco2)c2c(c1C#N)CCCC2	CTSL1 counter 19
CC(CC(=O)NC1CCCCC1)=NNC(=O)c1ccccc1C	none (no result: PP5 primary, GSTO1 inh, CTSL1 counter, Apaf1 inhib, PAD4 inh)
CC(=O)OCn1ncc(N2CCOCC2)c(Br)c1=O	none
O=C(NN=Cc1ccccn1)c1cccc(NC(=O)c2ccc(Cl)cc2)c1	none (no result: PP5 primary, GSTO1 inh, CTSL1 counter, Apaf1 inhib, PAD4 inh)
CC1=NN(c2ccccc2C(=O)O)C(=O)C1N=Nc1ccccc1 (configuration not stated)	GSTO1 inh 35.6
O=c1[nH]c2ccc(Br)cc2c(-c2ccccc2)c1N1CCOCC1	none
COc1cccc(N=Cc2nc(-c3ccccc3)oc2OC(C)=O)c1	CTSL1 counter 28
CC(CCN1CCc2nc(-c3ccccc3)c(-c3ccccc3)cc2C1)=NO[C@@H](C)c1cn([C@H](CO)Cc2ccccc2)nn1	none (no result: PP5 primary, GSTO1 inh, CTSL1 counter, Apaf1 inhib, PAD4 inh)
O=C(NCCc1ccc(O)cc1)c1ccc(Cl)cc1	UCH37 inh 31
c1ccc(NN=C2CCCc3ccccc32)nc1	none (no result: PP5 primary, GSTO1 inh, CTSL1 counter, Apaf1 inhib, PAD4 inh)
